One test has as its target D(2) dopamine receptor (Bos taurus, UniProt P20288). Kind of test: Binding affinity of compound for Dopamine receptor D2 using [3H]N-0437.
In another test the target is D(1A) dopamine receptor (Bos taurus, UniProt Q95136). Kind of test: Binding affinity of compound for Dopamine receptor D1 using [3H]-SCH- 23390. The procedure, abridged: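 Rat striatal membranes; inhibition of 0.20 nM [3H]SCH23390 binding at D1 sites, following Hyttel et al. Ki in nM, n = 3, SEM < 10%.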
The test system of test [1] is Rattus norvegicus. Nature of the test: Total full contralateral turn in rat was observed at a dose of 1.0 mg kg-1 administered perorally. The class given is functional. Particulars: route oral.
In test [2] the test system is Rattus norvegicus. Nature of the test: Total full contralateral turn in rat was observed at a dose of 0.3 mg kg-1 administered perorally. It is filed as functional. Particulars: route oral.
Test [3] deals with Rattus norvegicus. Kind of test: Total full contralateral turn in rat was observed at a dose of 0.1 mg kg-1 administered perorally. It is filed as functional. The settings on record: route oral.

Chain of D(1A) dopamine receptor (Q95136 whole entry): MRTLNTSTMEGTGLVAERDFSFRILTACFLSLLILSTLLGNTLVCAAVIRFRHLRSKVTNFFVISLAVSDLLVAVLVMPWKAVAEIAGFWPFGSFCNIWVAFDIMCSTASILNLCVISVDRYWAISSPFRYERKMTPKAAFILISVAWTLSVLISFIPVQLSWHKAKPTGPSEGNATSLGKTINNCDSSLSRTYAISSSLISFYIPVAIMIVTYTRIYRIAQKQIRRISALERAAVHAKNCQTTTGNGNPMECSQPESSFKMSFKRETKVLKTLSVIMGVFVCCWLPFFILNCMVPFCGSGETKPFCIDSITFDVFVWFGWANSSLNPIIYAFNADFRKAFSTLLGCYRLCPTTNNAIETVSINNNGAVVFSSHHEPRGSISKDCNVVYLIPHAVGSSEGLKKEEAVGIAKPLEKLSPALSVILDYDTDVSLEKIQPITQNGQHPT
Chain of D(2) dopamine receptor (P20288 whole entry): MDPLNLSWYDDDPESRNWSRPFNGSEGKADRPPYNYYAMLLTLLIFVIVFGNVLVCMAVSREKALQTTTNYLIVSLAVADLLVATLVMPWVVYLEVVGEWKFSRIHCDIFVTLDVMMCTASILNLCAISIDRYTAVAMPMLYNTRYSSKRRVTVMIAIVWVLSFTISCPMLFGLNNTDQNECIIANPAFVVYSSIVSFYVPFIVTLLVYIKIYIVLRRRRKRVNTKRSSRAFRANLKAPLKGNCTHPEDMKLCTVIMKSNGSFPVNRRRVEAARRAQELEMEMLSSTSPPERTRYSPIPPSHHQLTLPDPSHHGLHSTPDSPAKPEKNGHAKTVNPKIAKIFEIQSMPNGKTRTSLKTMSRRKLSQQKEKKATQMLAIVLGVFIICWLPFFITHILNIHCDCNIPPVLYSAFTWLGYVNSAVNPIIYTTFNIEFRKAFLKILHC

With `CCCN(CCC)[C@@H]1Cc2cccc(O)c2C[C@H]1C`, the Ki at D(2) dopamine receptor came to 3 nM; at D(1A) dopamine receptor, 1.1 nM.

Turning to `CCCN(CCC)C1CCC2=C(C1)CC(C)(C)CC2=O` (racemic), the results for the Total turns in the test with Rattus norvegicus [1] and in the test on Rattus norvegicus [2] were 204 and 23, respectively.

As to `CCCN(CC)C1CCC2=C(CCCC2=O)C1` (racemic), the Total turns in the test on Rattus norvegicus [3] was 4840; in the test with Rattus norvegicus [2], 8901.

On to `CCCN(CCc1cccs1)[C@H]1CCc2c(ccc(O)c2O)C1` (racemic), for which the Ki at D(2) dopamine receptor came out at 6 nM; on D(1A) dopamine receptor, 110 nM.

On to `CCCN(CCc1cccs1)C1CCC2=C(CCCC2=O)C1` (racemic), for which the Total turns in the test on Rattus norvegicus [1] is on record as 503; in the test with Rattus norvegicus [3], 262.

With `C#CCN(C)C1CCC2=C(CCCC2=O)C1` (racemic), the Total turns with Rattus norvegicus [3] came to 713; with Rattus norvegicus [2], 513.

Consider `CCCN(C)C1CCC2=C(CCCC2=O)C1` (racemic), for which the Total turns in the test with Rattus norvegicus [3] is 2928; in the test on Rattus norvegicus [2], 5740.

On to `CCCN(CCCF)C1CCC2=C(CCCC2=O)C1` (racemic), for which the figures for the Total turns in the test on Rattus norvegicus [1] and in the test on Rattus norvegicus [2] were 7540 and 5194, respectively.

Turning to `CCCN(CCC)[C@H]1CCC2=C(CCCC2=O)C1` (racemic), the Total turns in the test with Rattus norvegicus [1] stood at 8787; in the test on Rattus norvegicus [3], 2312; in the test with Rattus norvegicus [2], 5354.

As to `CCCN(CCc1cccs1)[C@H]1CCc2c(O)cccc2C1` (racemic) [ROTIGOTINE], the Ki at D(2) dopamine receptor was 15 nM; at D(1A) dopamine receptor, 500 nM.

The values above are taken from ChEMBL document CHEMBL1145966, “Orally active analogues of the dopaminergic prodrug 6-(N,N-di-n-propylamino)-3,4,5,6,7,8-hexahydro-2H-naphthalen-1-one: synthesis and pharmacological activity” (J Med Chem, 2003).
